# Screens deposited in PubChem BioAssay by several laboratories.
# Sampled rows, rich in hits. Any-hit rate of the full collection: about 1.7%.
# TPT1 inh: blocks Candida albicans tRNA 2'-phosphotransferase; AID 1962; hit rate 0.81% among 300,000; recombinant caTPT1, FP RNA substrate dephosphorylation; inhibition, % at 5 µM;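 active = inhibition above the mean of all tested compounds plus 3 SD, set per screening campaign, cut at about 24% in these data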;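 note: plate controls were DMSO alone for no effect and ferristatin control at 100 nM for full effect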
# CSN inh: CSN deneddylation inhibition; Q92905; Purified CSN, SCF-Nedd8-OG deneddylation, fluorescence polarization; inhibition, % at 12.5 µM; hit rate 0.38% among 360,000; AID 651999;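 active = pattern-corrected inhibition above about 35%, with an unprinted fluorescence ratio check between 0.5 and 1.5, limit read from the data, passing the limit was not always enough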;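 note: 0% = enzyme with substrate and 100% = substrate without enzyme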
#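 assay system = purified human Csn5 enzyme expressed in HEK293T cells | amount = 0.24 nM enzyme | buffer or medium = Tris/NaCl/DTT buffer, pH 7.5 | reagent = 10 nM SCFSkp2-Nedd8OG | compound = one concentration, 12.5 µM, 0.25% DMSO | times = 90 min reaction at room temperature | signal = FP | read-out basis = % inhibition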
# NR1D1 modulator: Rev-erb alpha (human) modulation; P20393; Rev-erbα–FITC-DNA binding, fluorescence polarization, 90 min; activity, % at 10 µM; hit rate 0.79% among 370,000;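 active = activity above about 14%, limit read from the data; passing the limit was not always enough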;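 note: 0% = DMSO wells with 35 nM protein and 100% = DMSO wells with 750 nM protein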
# Target sequence (P20393 whole entry, looked up): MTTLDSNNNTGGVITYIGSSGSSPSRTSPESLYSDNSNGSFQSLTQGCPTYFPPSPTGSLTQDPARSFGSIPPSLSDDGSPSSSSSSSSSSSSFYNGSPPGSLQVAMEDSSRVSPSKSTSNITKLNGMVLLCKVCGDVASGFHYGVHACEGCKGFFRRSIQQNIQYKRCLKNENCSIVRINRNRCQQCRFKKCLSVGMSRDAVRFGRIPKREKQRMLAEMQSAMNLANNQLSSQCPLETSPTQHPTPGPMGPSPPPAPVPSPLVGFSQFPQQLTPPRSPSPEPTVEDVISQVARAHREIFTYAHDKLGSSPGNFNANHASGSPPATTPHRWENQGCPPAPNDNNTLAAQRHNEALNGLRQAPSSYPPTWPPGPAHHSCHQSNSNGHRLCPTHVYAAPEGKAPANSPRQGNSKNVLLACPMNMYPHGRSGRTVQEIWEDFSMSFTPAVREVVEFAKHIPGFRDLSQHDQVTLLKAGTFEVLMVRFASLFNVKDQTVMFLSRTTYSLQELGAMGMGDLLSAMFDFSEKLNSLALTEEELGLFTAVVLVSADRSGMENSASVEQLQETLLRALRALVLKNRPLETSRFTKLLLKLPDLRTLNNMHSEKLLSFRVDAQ
# HNF4A DNA FP: change in binding of human HNF4 alpha to DNA; HNF4a-FITC DNA binding, fluorescence polarization, 1 h; activity change, % at 10 µM; hit rate 0.3% among 360,000; P41235; in the data active = activity change above about 30%, passing the limit was not always enough
# Rev-erbA confirm: Rev-erb alpha (human) modulation, hit confirmation | shares compounds with NR1D1 modulator | Rev-erb alpha FITC-DNA binding, fluorescence polarization, 90 min | activation, % at 25 µM | hit rate 61% among 3,000 | AID 1259319;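 active = activation at or above a set limit, or at least 3 SD above the negative control mean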;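 note: 0% = 35 nM protein with DMSO and 100% = 750 nM protein high control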
# RORg DNA counter: affects RORgamma DNA binding in a Rev-erb alpha counter-screen; shares compounds with NR1D1 modulator; purified RORgamma protein-FITC-DNA binding, fluorescence polarization; IC50, µM; hit rate 8% among 910;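 active = Compounds whose fitted half-maximal concentration for disrupting protein-DNA binding is below 10 micromolar; the record names Rev-erb in its text, so the target is in doubt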
# The depositor's hits bear a star; i = inactive; x = not tested or not shown.
SMILES,TPT1 inh,CSN inh,NR1D1 modulator,HNF4A DNA FP,Rev-erbA confirm,RORg DNA counter
COc1ccc2c(-c3ccccc3)cc(SCC(=O)NC(N)=O)nc2c1,-2,13,40*,1,14,x
COc1cc2c3nnc(-c4ccc(F)cc4)c-3cn(Cc3ccccc3)c2cc1OC,10,62,43*,12,45*,>40
CNc1cc(OC)c(C(=O)N[C@@H]2CCN(Cc3ccccc3)[C@@H]2C)cc1Cl,x,x,-1,x,x,x
Cc1ccc(-c2nc3c(c(=O)c4ccccc4n3C)c(=O)n2-c2ccccc2)cc1,-1,4,26*,-2,19*,x
COc1ccc2nc(SC)c(C#N)cc2c1,0,-8,42*,5,47*,>40
Cc1ccc2[nH]c(C)c(/C=C/c3cc[n+](C)cc3)c2c1,x,108,235*,166,182*,>40
COc1cc(NC(=O)c2oc3ccccc3c2C)ccc1NC(=O)c1ccco1,-1,3,0,6,x,x
O=C(Nc1ccc2c(c1)Cc1cc([N+](=O)[O-])ccc1-2)C(F)(F)F,x,5,9,2,x,x
CC(C)=Cc1oc2ccc([N+](=O)[O-])cc2c1N1CCOCC1,-1,-7,-3,2,x,x
O=C(COc1ccccc1)NC(=S)Nc1ccc2c(c1)Cc1ccccc1-2,3,-2,77*,2,25*,x
COc1ccc(/C=C(\C#N)C(=O)c2cccn2C)cc1,2,0,6,-5,x,x
COc1cc(C(=O)Nc2sc3c(c2C(=O)NCc2ccco2)CCCC3)cc(OC)c1OC,-5,-1,27*,-3,3,x
Cc1ccc(C(=O)N2O[C@]34C=C[C@]25C[C@@H](O)CC[C@]5(C)C3CC[C@]2(C)[C@@H]([C@H](C)/C=C/[C@H](C)C(C)C)CC[C@H]24)cc1 (some centres undefined),x,x,5,x,x,x
O=C(NCC1COCCO1)C1CCN(S(=O)(=O)c2cccc3ccccc23)CC1 (centres undefined),x,x,7,x,x,x
Cc1ccc(CN2CC=CCS2(=O)=O)cc1,x,x,0,x,x,x
CCOc1ccc(S(=O)(=O)c2c[nH]c3ccc(C)cc3c2=O)cc1,16,1,31*,2,20*,x
Cc1cccn2c(=O)c3cc(C(=O)NC4CCS(=O)(=O)C4)n(Cc4ccccc4)c3nc12 (centres undefined),2,-2,44*,5,14,x
COc1ccc(/C=N\NC(=O)c2ccccc2[N+](=O)[O-])cc1COc1c(F)c(F)c(F)c(F)c1F,0,3,20*,-2,14,x
COc1ccccc1N1N=C(C(=O)c2ccccc2)C2C(=O)N(c3ccc(Br)cc3)C(=O)C21 (centres undefined),10,5,29*,48,31*,>40
CCc1cccc(NC(=O)Cn2c(=O)c3cccn3c3ccccc32)c1,4,2,28*,4,15,x
C[C@H](CO)N1C[C@H](C)[C@H](CN(C)C(=O)Nc2cccc3ccccc23)Oc2ncc(Br)cc2C1=O,x,x,7,x,x,x
COc1ccc(S(=O)(=O)N2CCCCC2)cc1NC(=O)c1cncc(Br)c1,x,1,41*,1,19*,x
O=C(Cn1c(=S)[nH]c2ccccc2c1=O)NCCc1ccccc1,1,-2,31*,-2,31*,>40
C=C1CC2C3C=C(C)C4=CC(=O)CC[C@]4(C)C3CC[C@]2(C)[C@@]1(OC(C)=O)C(C)=O (some centres undefined),x,x,1,x,x,x
COc1cc(/C=C/C(=O)OCC(=O)c2ccc(S(=O)(=O)N3CCCCC3)cc2)cc(OC)c1OC,x,-2,18*,0,5,x
SMILES,TPT1 inh,CSN inh,NR1D1 modulator,HNF4A DNA FP,Rev-erbA confirm,RORg DNA counter
Cc1nc2c(c(=O)c3ccccc3n2C)c(=O)n1-c1ccc(F)cc1,-1,3,-5,0,x,x
Cc1ccc(C(=O)N2CCC[C@@H]2C(=O)N2CCC[C@@H]2C(=O)NCc2ccccc2)cc1,x,x,-4,x,x,x
CCOC(=O)c1nn(-c2ccc(F)cc2)c(=O)cc1OCC(=O)Nc1cccc(C)c1,1,2,101*,6,93*,>40
O=[N+]([O-])c1cccc(-c2nc(-c3ccccc3)c(-c3cccs3)[nH]2)c1,2,2,3,-1,x,x
NS(=O)(=O)c1ccc(CNC(=O)c2cc(-c3cccnc3)nc3ccc(Br)cc23)cc1,0,2,43*,5,31*,1.3*
CC(CCN1CCC(C(O)(c2ccccc2)c2ccccc2)CC1)Oc1ccc(C#N)c(F)c1 (centres undefined),x,x,-3,x,x,x
COc1ccc(-c2nn(C)c(=O)c3ccccc23)cc1NC(=O)COc1ccc(C)cc1,-2,7,34*,-3,8,x
Cc1ccc(NC(=O)Cc2cccc(OC(F)F)c2)c(S(=O)(=O)N2CCOCC2)c1,x,x,-8,x,x,x
O=c1c2ccccc2[nH]c(=S)n1Cc1ccc2c(c1)OCO2,-3,-6,38*,0,48*,>40
Cc1nc(SCC(=O)NC(C)c2ccccc2)c2oc3ccccc3c2n1 (centres undefined),2,7,14,4,x,x
O=C(CNC(=O)c1sc2ccccc2c1Cl)Nc1ccccc1F,2,0,44*,-1,10,x
Cc1nc(SCC(=O)Nc2ccccc2)c2oc3ccccc3c2n1,0,-4,781*,-2,666*,>40
CCCN1C(=O)c2n[nH]c(C(C)C)c2C1c1cccc(C(F)(F)F)c1 (centres undefined),x,x,3,x,x,x
CC(C)OC(=O)CCC/C=C\C[C@@H]1[C@@H](/C=C/[C@@H](O)COc2cccc(C(F)(F)F)c2)[C@H](O)C[C@@H]1O,x,x,-2,x,x,x
N#Cc1ccc(N[C@@H]2CCN3C(=O)c4ccccc4[C@@H]3C[C@H]2O)cc1,x,0,5,0,x,x
O=C(Cn1c(=O)c(=O)n(Cc2ccccc2)c2ccc(Cl)cc21)Nc1cccc(F)c1,0,-10,44*,3,24*,x
Fc1ccc2nc(Nc3nc4cc5c(cc4s3)OCCO5)sc2c1,2,-13,32*,1,39*,>40
COc1nc2c(C)cccc2cc1-c1noc(-c2ccco2)n1,7,11,20*,12,15,x
CC(=O)Oc1ccc2oc(/C=C/N(C)C)c([N+](=O)[O-])c2c1,9,10,25*,25,43*,>40
COc1cc2c(cc1[N+](=O)[O-])-c1ccc([N+](=O)[O-])cc1C2,x,0,90*,2,12*,x
O=C(Nc1ccon1)c1sc2cc(F)ccc2c1Cl,1,1,34*,1,22*,x
O=C(CSc1nnc2ccc(-c3ccccn3)nn12)Nc1cccc(F)c1,x,4,22*,3,16*,x
COc1ccc(-c2nc(-c3ccccc3)c(-c3cccs3)[nH]2)cc1OC,6,1,10,5,x,x
Nc1c(-c2ccccn2)cnn1-c1nc(-c2ccc(F)cc2)cs1,2,-7,2,-2,x,x
C[C@H](O)[C@@H]1C(=O)N2CCc3c([nH]c4c(-c5ccccc5)cccc34)[C@@H]2C[C@@H]1N(C)C(=O)/C=C/c1ccccc1,x,x,1,x,x,x
COc1ccc(-c2ccc3c(n2)CCCN3S(=O)(=O)c2ccc(C#N)cc2)cc1,x,x,0,x,x,x
CCc1ccc2[nH]c3nc(C)cc(C)c3c(=O)c2c1,-2,-7,30*,-1,25*,x
